Several values for one entry are separate records, joined by “and”; a condition that tells them apart may be missing. Identical values can stand only once.
Test system: HEK-293T
Assay: Multiplex assay against HEK293T
Type: toxicity, cell-based
Settings: human, number of replicates 2
Summary of the method: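 Hoechst33342, BioTracker Green Microtubule Cytoskeleton Dye, MitoTracker Red and Annexin V Alexa Fluor 680 were added to live cells at seeding, and imaging on a CQ1 microscope at 37°C and 5% CO2 followed compound addition. Gating by CellPathfinder machine learning separated cells into Hoechst high-intensity objects or normal cells, then normal cells into healthy, pyknosed or fragmented nuclei, then pyknosed cells into mitotic or apoptotic. Per cents of healthy-nucleus cells are reported for the tubulin, mitochondrial-mass and membrane-permeability phenotypes.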

[1] = 12 h, 1 µM, compound concentration 1 uM
[2] = 12 h, 10 µM, compound concentration 10 uM
[3] = 24 h, 1 µM, compound concentration 1 uM
[4] = 24 h, 10 µM, compound concentration 10 uM
[5] = 48 h, 1 µM, compound concentration 1 uM
[6] = 48 h, 10 µM, compound concentration 10 uM

Question: What does the source list for `CS(=O)(=O)c1ccc(C(=O)Nc2cc(F)cc(COc3ccc(Br)cc3CN3CC[C@H](O)C3)c2)c(Cl)c1.O=CO`?
Answer: Population Apoptotic (%) [1]: 63%; Population Healthy Nuclei (%) [1]: 81% and 82%; Population Mitotic Cells (%) [1]: 45% and 36%; Population Pyknosed Nuclei (%) [1]: 16% and 13%; Total Cell Count [1]: 543 and 646; Population Apoptotic (%) [2]: 68% and 69%; Population Healthy Nuclei (%) [2]: 83% and 84%; Population Mitotic Cells (%) [2]: 31% and 30%; Population Pyknosed Nuclei (%) [2]: 13%; Total Cell Count [2]: 462 and 578; Population Apoptotic (%) [3]: 60% and 50%; Population Healthy Nuclei (%) [3]: 82%; Population Mitotic Cells (%) [3]: 39% and 49%; Total Cell Count [3]: 757 and 913; Population Apoptotic (%) [4]: 70%; Population Healthy Nuclei (%) [4]: 79% and 83%; Population Mitotic Cells (%) [4]: 29%; Population Pyknosed Nuclei (%) [4]: 17%; Total Cell Count [4]: 505 and 555; Population Apoptotic (%) [5]: 34% and 23%; Population Healthy Nuclei (%) [5]: 85%; Population Mitotic Cells (%) [5]: 65% and 76%; Population Pyknosed Nuclei (%) [5]: 3% and 4%; Total Cell Count [5]: 1715 and 1868; Population Apoptotic (%) [6]: 54% and 57%; Population Healthy Nuclei (%) [6]: 85% and 80%; Population Mitotic Cells (%) [6]: 46% and 42%; Population Pyknosed Nuclei (%) [6]: 8% and 10%; Total Cell Count [6]: 633 and 761

Question: Which results are given for `CS(=O)(=O)c1ccc(C(=O)Nc2cccc(COc3ccc(Br)cc3CN3CC[C@H](O)C3)c2)cc1.O=CO`?
Answer: Population Apoptotic (%) [1]: 50% and 69%; Population Fragmented Nuclei (%) [1]: 2% and 3%; Population Healthy Nuclei (%) [1]: 72% and 70%; Population Normal (%) [1]: 87% and 88%; Total Cell Count [1]: 490 and 407; Population Apoptotic (%) [2]: 46%; Population Fragmented Nuclei (%) [2]: 3% and 2%; Population Healthy Nuclei (%) [2]: 85%; Population Normal (%) [2]: 93% and 94%; Total Cell Count [2]: 467 and 532; Population Fragmented Nuclei (%) [3]: 6% and 5%; Population Healthy Nuclei (%) [3]: 79% and 76%; Population Normal (%) [3]: 89% and 90%; Total Cell Count [3]: 663 and 599; Population Apoptotic (%) [4]: 57% and 66%; Population Fragmented Nuclei (%) [4]: 3% and 4%; Population Healthy Nuclei (%) [4]: 80% and 85%; Population Normal (%) [4]: 95% and 91%; Total Cell Count [4]: 543 and 659; Population Apoptotic (%) [5]: 46%; Population Fragmented Nuclei (%) [5]: 13% and 10%; Population Healthy Nuclei (%) [5]: 80% and 84%; Population Normal (%) [5]: 90%; Total Cell Count [5]: 1404 and 1241; Population Apoptotic (%) [6]: 32%; Population Fragmented Nuclei (%) [6]: 5% and 6%; Population Healthy Nuclei (%) [6]: 86%; Population Normal (%) [6]: 93% and 92%; Total Cell Count [6]: 812 and 937

Question: What does the source list for `CS(=O)(=O)c1ccc(C(=O)Nc2cccc(COc3ccc(Br)cc3CN3CCC[C@H](O)C3)c2)c(Cl)c1.O=CO`?
Answer: Population Healthy Nuclei (%) [1]: 82%; Population Mitotic Cells (%) [1]: 45% and 44%; Total Cell Count [1]: 629 and 598; Population Healthy Nuclei (%) [2]: 85% and 88%; Population Mitotic Cells (%) [2]: 38% and 41%; Total Cell Count [2]: 549 and 638; Population Healthy Nuclei (%) [3]: 83% and 85%; Population Mitotic Cells (%) [3]: 60% and 48%; Total Cell Count [3]: 967 and 829; Population Healthy Nuclei (%) [4]: 83% and 85%; Population Mitotic Cells (%) [4]: 49% and 30%; Total Cell Count [4]: 569 and 612; Population Healthy Nuclei (%) [5]: 82% and 86%; Population Mitotic Cells (%) [5]: 82% and 78%; Total Cell Count [5]: 2080 and 1482; Population Healthy Nuclei (%) [6]: 86% and 84%; Population Mitotic Cells (%) [6]: 62% and 45%; Total Cell Count [6]: 820 and 907

Question: Which results are given for `Cc1onc(-c2ccccc2Cl)c1C(=O)N(C)c1ccc(Cl)cc1`?
Answer: Population Apoptotic (%) [1]: 39% and 47%; Population Fragmented Nuclei (%) [1]: 2% and 5%; Population Healthy Nuclei (%) [1]: 80% and 83%; Population Hoechst High Intensity Objects (%) [1]: 6%; Population Membrane Permeable-Phenotype (%) [1]: 2% and 1%; Population Mitochondria Different-Phenotype (%) [1]: 18% and 15%; Population Mitotic Cells (%) [1]: 60% and 52%; Population Normal (%) [1]: 93%; Population Pyknosed Nuclei (%) [1]: 16% and 11%; Population Tubulin-Different-Phenotype (%) [1]: 47% and 44%; Total Cell Count [1]: 587 and 613; Population Apoptotic (%) [2]: 50%; Population Fragmented Nuclei (%) [2]: 3%; Population Healthy Nuclei (%) [2]: 81% and 84%; Population Hoechst High Intensity Objects (%) [2]: 5% and 7%; Population Membrane Permeable-Phenotype (%) [2]: 4% and 1%; Population Mitochondria Different-Phenotype (%) [2]: 26% and 20%; Population Mitotic Cells (%) [2]: 50% and 49%; Population Normal (%) [2]: 94% and 92%; Population Pyknosed Nuclei (%) [2]: 15% and 11%; Population Tubulin-Different-Phenotype (%) [2]: 77% and 55%; Total Cell Count [2]: 575 and 625; Population Apoptotic (%) [3]: 44% and 42%; Population Fragmented Nuclei (%) [3]: 7%; Population Healthy Nuclei (%) [3]: 83% and 86%; Population Hoechst High Intensity Objects (%) [3]: 6% and 8%; Population Membrane Permeable-Phenotype (%) [3]: 2%; Population Mitochondria Different-Phenotype (%) [3]: 4% and 5%; Population Mitotic Cells (%) [3]: 55% and 57%; Population Normal (%) [3]: 93% and 91%; Population Pyknosed Nuclei (%) [3]: 9% and 6%; Population Tubulin-Different-Phenotype (%) [3]: 22%; Total Cell Count [3]: 896 and 976; Population Apoptotic (%) [4]: 36% and 23%; Population Fragmented Nuclei (%) [4]: 5% and 6%; Population Healthy Nuclei (%) [4]: 84% and 85%; Population Hoechst High Intensity Objects (%) [4]: 5% and 8%; Population Membrane Permeable-Phenotype (%) [4]: 4%; Population Mitochondria Different-Phenotype (%) [4]: 14% and 5%; Population Mitotic Cells (%) [4]: 63% and 76%; Population Normal (%) [4]: 94% and 91%; Population Pyknosed Nuclei (%) [4]: 9% and 7%; Population Tubulin-Different-Phenotype (%) [4]: 51% and 30%; Total Cell Count [4]: 757 and 965; Population Apoptotic (%) [5]: 12% and 17%; Population Fragmented Nuclei (%) [5]: 11% and 9%; Population Healthy Nuclei (%) [5]: 84% and 87%; Population Hoechst High Intensity Objects (%) [5]: 8%; Population Membrane Permeable-Phenotype (%) [5]: 4%; Population Mitochondria Different-Phenotype (%) [5]: 1% and 0%; Population Mitotic Cells (%) [5]: 87% and 82%; Population Normal (%) [5]: 91%; Population Pyknosed Nuclei (%) [5]: 3% and 2%; Population Tubulin-Different-Phenotype (%) [5]: 8% and 11%; Total Cell Count [5]: 2361 and 2103; Population Apoptotic (%) [6]: 25% and 17%; Population Fragmented Nuclei (%) [6]: 11% and 14%; Population Healthy Nuclei (%) [6]: 84% and 82%; Population Hoechst High Intensity Objects (%) [6]: 8%; Population Membrane Permeable-Phenotype (%) [6]: 6%; Population Mitochondria Different-Phenotype (%) [6]: 2% and 0%; Population Mitotic Cells (%) [6]: 75% and 82%; Population Normal (%) [6]: 91%; Population Pyknosed Nuclei (%) [6]: 4% and 2%; Population Tubulin-Different-Phenotype (%) [6]: 33% and 16%; Total Cell Count [6]: 1552 and 2354

Question: What does the source list for `C[C@@H]1CC[C@@]2(OC1)O[C@H]1[C@@H](O)[C@H]3[C@@H]4CC[C@H]5C[C@@H](O[C@@H]6O[C@H](CO)[C@H](O[C@@H]7O[C@H](CO)C(O)[C@H](O[C@@H]8OC[C@@H](O)[C@H](O)[C@H]8O)[C@H]7O[C@@H]7O[C@H](CO)[C@H](O)[C@H](O[C@@H]8O[C@H](CO)[C@@H](O)[C@H](O)[C@H]8O)[C@H]7O)[C@H](O)[C@H]6O)[C@H](O)C[C@]5(C)[C@H]4CC[C@]3(C)[C@H]1[C@@H]2C` (stereo not given in full) [DIGITONIN]?
Answer: Population Apoptotic (%) [2]: 61% and 33% and 40% and 57%; Population Fragmented Nuclei (%) [2]: 7% and 2% and 3% and 6%; Population Healthy Nuclei (%) [2]: 79% and 88% and 83% and 81%; Population Hoechst High Intensity Objects (%) [2]: 10% and 5% and 4% and 8%; Population Membrane Permeable-Phenotype (%) [2]: 1% and 3%; Population Mitochondria Different-Phenotype (%) [2]: 14% and 13% and 16% and 17%; Population Mitotic Cells (%) [2]: 38% and 66% and 59% and 42%; Population Normal (%) [2]: 89% and 94% and 95% and 91%; Population Pyknosed Nuclei (%) [2]: 13% and 8% and 12% and 11%; Population Tubulin-Different-Phenotype (%) [2]: 50% and 43% and 44% and 49%; Total Cell Count [2]: 558 and 637 and 534 and 641; Population Apoptotic (%) [4]: 44% [middle of 4 runs]; Population Fragmented Nuclei (%) [4]: 5% and 8% and 2% and 10%; Population Healthy Nuclei (%) [4]: 86% and 81% and 90%; Population Hoechst High Intensity Objects (%) [4]: 7% and 9% and 6% and 8%; Population Membrane Permeable-Phenotype (%) [4]: 3% and 2%; Population Mitochondria Different-Phenotype (%) [4]: 4% and 2% and 7% and 3%; Population Mitotic Cells (%) [4]: 67% and 34% and 68% and 55%; Population Normal (%) [4]: 92% and 90% and 93% and 91%; Population Pyknosed Nuclei (%) [4]: 8% and 9% and 6%; Population Tubulin-Different-Phenotype (%) [4]: 26% and 22% and 28% and 17%; Total Cell Count [4]: 1037 and 963 and 742 and 1134; Population Apoptotic (%) [6]: 13% and 14% and 23% and 21%; Population Fragmented Nuclei (%) [6]: 13% and 15% and 10% and 17%; Population Healthy Nuclei (%) [6]: 83% and 79% and 85% and 80%; Population Hoechst High Intensity Objects (%) [6]: 10% and 9% and 11%; Population Membrane Permeable-Phenotype (%) [6]: 5% and 3% and 2%; Population Mitochondria Different-Phenotype (%) [6]: 0%; Population Mitotic Cells (%) [6]: 86% and 85% and 76% and 78%; Population Normal (%) [6]: 89% and 90% and 88%; Population Pyknosed Nuclei (%) [6]: 3% and 4% and 2%; Population Tubulin-Different-Phenotype (%) [6]: 13% and 5% and 14% and 6%; Total Cell Count [6]: 2746 and 2725 and 1654 and 2990
